Measurements published in ChEMBL document CHEMBL4145612, “Phenolic Constituents Isolated from the Twigs of Cinnamomum cassia and Their Potential Neuroprotective Effects” (J Nat Prod, 2018).

Test system: SH-SY5Y
Assay: Neuroprotective activity against tunicamycin-induced cell death in human SH-SY5Y cells pretreated for 6 hrs followed by tunicamycin addition measured after 48 hrs by MTT assay
Assay type: functional, cell-based
Outline: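 SH-SY5Y cells grown in DMEM/High Glucose:F12 (1:1) with 10% FBS at 37 °C, 5% CO2, seeded 4 × 10^3/well and left 12 h. Compounds given at 25, 50 and 100 μM for 6 h, then tunicamycin added for 48 h. Medium replaced; MTT 0.5 mg/mL final, 4 h at 37 °C; absorbance 570 nm. Salubrinal 40 μM as positive control; three independent experiments, means ± SEM; EC50 derived.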

Compound | Activity | EC50 [µM]
C=CCc1cc(O)c(-c2c(OC)cc([C@@H]3OO[C@@H]3CO)cc2OC)c(OC)c1 | Dose-dependent effect | 21 to 75
OC[C@H]1O[C@@H](OC/C=C/c2ccccc2)[C@H](O)[C@@H](O)[C@@H]1O | Dose-dependent effect | 21 to 75
COc1ccc([C@@H]2C(=O)OC[C@H]2c2ccc3c(c2)OCO3)cc1 | Dose-dependent effect | 21 to 75
O=C1OC[C@@H](c2ccc(O)c(O)c2)[C@@H]1c1ccc(O)cc1 | Dose-dependent effect | 21 to 75
COc1cc([C@H](OC)[C@@H]2CO[C@@H](c3cc(OC)c(O)c(OC)c3)[C@@H]2COC(C)=O)cc(OC)c1O | Dose-dependent effect | 21 to 75
C=CCc1cc(O)c(-c2c(OC)cc([C@H]3OO[C@H]3CO)cc2OC)c(OC)c1 | Dose-dependent effect | 21 to 75
COc1ccc([C@@H]2C(=O)OC[C@H]2c2ccc(O)c(OC)c2)cc1 | Dose-dependent effect | 21 to 75
O=C(CCc1ccccc1)OC/C=C/c1ccccc1 | Dose-dependent effect | 21 to 75
